PubChem BioAssay AID504899 (The Scripps Research Institute Molecular Screening Center, 2011)

Tested on: DIO C57BL/6 mice, hepatic G6Pase mRNA, 15 mg/kg ip 6 d
Test: liver G6Pase and PEPCK expression, blood glucose – diet-induced obese mice, pyruvate tolerance test, powder sample, in vivo study for RORA inverse agonist project, late-stage follow-up (AID 504899)
Details: stronger effect = lower value
Summary of the method: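 Technique: glucometer blood glucose plus liver gene mRNA / System: obese high-fat-fed male C57BL/6 mice, 30 weeks old / Probe or stimulus: pyruvate challenge, 2 g/kg intraperitoneal / Measure: gene expression and glucose as % of vehicle / Timing: 6 h fast before pyruvate, glucose sampled 0, 15, 30, 60 min post-challenge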

Compound: O=S(=O)(Nc1ccc(C(O)(C(F)(F)F)C(F)(F)F)cc1)c1cccs1
- PEPCK mRNA expression (DIO C57BL/6 mice, 15 mg/kg ip 6 d, measured here: hepatic PEPCK mRNA, % control): 51%
- blood glucose (DIO C57BL/6 mice, 15 mg/kg ip 6 d, measured here: pyruvate tolerance test blood glucose): 76%
- G6Pase mRNA expression (dose or concentration not given here): 52%
